This is an account of results in ChEMBL document CHEMBL3352511, “Pyrrole-3-carboxamides as potent and selective JAK2 inhibitors” (Bioorg Med Chem, 2014).

pIC50: −log10 of the molar value. In brackets after ≈: the same amount, converted by molar mass. Some results are limits rather than exact numbers.

Data set [1] has as its target Tyrosine-protein kinase JAK2 (Homo sapiens, UniProt O60674).
Data set [2] concerns the target Tyrosine-protein kinase JAK2 (Homo sapiens, UniProt O60674, V617F).
In the next data set the test system is A2780. Put plainly: Antiproliferative activity against human A2780 cells after 72 hrs by Cell Titer-Glo assay. The class given is functional, cell-based. To be noted: A2780, 72 h. (In general: Cellular ATP, detected with luciferase, serves as a proxy for viable cell number.)
Data set [3] is described as follows: Antiproliferative activity against human DERL7 cells after 72 hrs by Cell Titer-Glo assay. It counts as functional, cell-based. The note with it: DERL7, 72 h.
A short description of data set [4]: Cmax in Balb nu/nu mouse at 10 mg/kg, iv. The class given is ADME, organism-based. Details: dose 10 mg/kg, route intravenous. To be noted: in vivo. Summed up: (§1)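 Overnight-fasted male Nu/Nu mice, single intravenous dose in 10% Tween 80 in 5% dextrose, three mice. Saphenous vein blood taken at predose, 0.083, 0.5, 1, 6 and 24 h. Plasma obtained by centrifugation at 10,000g, 3 min, 4 °C, stored at -80 °C, then analysed by LC/MS/MS.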

Data set [5] is described as follows: Half life in Balb nu/nu mouse at 10 mg/kg, po. To be noted: in vivo. It counts as ADME, organism-based. Details: dose 10 mg/kg, route oral. A digest of the protocol:
(§2)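 Overnight-fasted male Nu/Nu mice, single oral dose in 0.5% methocel, three mice. Saphenous vein blood taken at predose, 0.083, 0.5, 1, 6 and 24 h. Plasma obtained by centrifugation at 10,000g, 3 min, 4 °C, stored at -80 °C, then analysed by LC/MS/MS.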

The nature of data set [6]: AUC(infinity) in Balb nu/nu mouse at 10 mg/kg, po. Details: time infinity, dose 10 mg/kg, route oral. The note with it: plasma. It counts as ADME, organism-based. Summed up: as §2
Data set [7] in a line: Half life in Balb nu/nu mouse at 10 mg/kg, iv. It counts as ADME, organism-based. Details: dose 10 mg/kg, route intravenous. To be noted: in vivo. A digest of the protocol: as §1
Data set [8] is described as follows: Volume of distribution at steady state in Balb nu/nu mouse at 10 mg/kg, iv. It counts as ADME, organism-based. Set-up: dose 10 mg/kg, route intravenous. To be noted: in vivo, read-out: Vdss. Summed up: as §1
Data set [9] can be described thus: Oral bioavailability in Balb nu/nu mouse at 10 mg/kg. The note with it: in vivo. The class given is ADME, organism-based. Summed up:
as §2

The nature of data set [10]: Solubility of the compound in buffer at pH7. The class given is physicochemical. The note with it: pH 7.
Data set [11] in a line: Cmax in Balb nu/nu mouse at 10 mg/kg, po. The class given is ADME, organism-based. Details: dose 10 mg/kg, route oral. To be noted: in vivo. Summed up: as §2
A further data set deals with Mus musculus. Put plainly: (§3) AUC(infinity) in Balb nu/nu mouse at 10 mg/kg, iv. The class given is ADME, organism-based, Plasma. Set-up: dose 10 mg/kg, route intravenous, time infinity. The note with it: in vivo. A digest of the protocol: as §1
Data set [12] can be described thus: Clearance in Balb nu/nu mouse at 10 mg/kg, iv. The class given is ADME, organism-based. Details: dose 10 mg/kg, route intravenous. To be noted: in vivo. A digest of the protocol:
as §1

Data set [13] is described as follows: as §3. It counts as ADME, organism-based, Plasma. To be noted: Balb nu/nu, plasma. Set-up: dose 10 mg/kg, route intravenous, time infinity. Summed up:
as §1

Sequence of Tyrosine-protein kinase JAK2 (Homo sapiens, UniProt O60674) (O60674 whole entry): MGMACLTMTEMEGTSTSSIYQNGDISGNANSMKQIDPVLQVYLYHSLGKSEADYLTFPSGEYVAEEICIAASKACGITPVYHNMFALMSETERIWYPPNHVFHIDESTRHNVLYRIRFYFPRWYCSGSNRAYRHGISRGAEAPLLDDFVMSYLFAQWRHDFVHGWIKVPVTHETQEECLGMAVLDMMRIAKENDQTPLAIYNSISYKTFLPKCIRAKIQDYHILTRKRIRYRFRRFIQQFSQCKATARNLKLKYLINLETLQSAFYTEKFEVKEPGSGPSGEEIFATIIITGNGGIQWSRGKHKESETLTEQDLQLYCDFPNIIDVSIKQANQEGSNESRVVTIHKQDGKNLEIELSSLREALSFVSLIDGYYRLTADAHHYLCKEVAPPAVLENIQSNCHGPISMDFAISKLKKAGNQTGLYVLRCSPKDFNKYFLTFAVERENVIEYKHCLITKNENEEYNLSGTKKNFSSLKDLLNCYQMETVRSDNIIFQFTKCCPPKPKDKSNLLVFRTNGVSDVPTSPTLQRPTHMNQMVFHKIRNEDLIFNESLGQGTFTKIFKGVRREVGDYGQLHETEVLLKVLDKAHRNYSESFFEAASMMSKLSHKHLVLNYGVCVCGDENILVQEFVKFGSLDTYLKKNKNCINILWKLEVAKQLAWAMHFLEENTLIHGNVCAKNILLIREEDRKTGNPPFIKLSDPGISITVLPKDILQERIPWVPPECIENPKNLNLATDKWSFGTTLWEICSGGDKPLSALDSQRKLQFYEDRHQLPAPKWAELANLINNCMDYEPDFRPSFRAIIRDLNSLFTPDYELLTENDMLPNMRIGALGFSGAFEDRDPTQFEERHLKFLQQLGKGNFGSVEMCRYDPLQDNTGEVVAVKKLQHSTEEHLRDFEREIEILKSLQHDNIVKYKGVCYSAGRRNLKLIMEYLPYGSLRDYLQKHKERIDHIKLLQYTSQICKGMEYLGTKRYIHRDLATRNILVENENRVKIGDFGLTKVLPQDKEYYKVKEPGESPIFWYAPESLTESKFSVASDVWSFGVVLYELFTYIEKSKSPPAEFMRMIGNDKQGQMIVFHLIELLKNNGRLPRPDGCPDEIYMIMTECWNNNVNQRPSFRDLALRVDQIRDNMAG
Sequence of Tyrosine-protein kinase JAK2 (Homo sapiens, UniProt O60674, V617F) (O60674 whole entry V617F): as the sequence (O60674 whole entry) above, with V617F counted along it

For `Cc1ccc(Cl)cc1-c1c(C(N)=O)cc(-c2ccnc(N)n2)n1C`, in [1], the pIC50 (commonly −log10 of the IC50, conventionally taken in molar units) is 7.18.
Consider `Cc1ccc(Cl)cc1-c1c(C(N)=O)cc(-c2ccnc(Nc3ccc(N4CCN(C)CC4)cc3)n2)n1C`, for which the pIC50 in data set [1] was 7.66; in [2] it was 6.60.
Take `NC(=O)c1cc(-c2ccnc(N)n2)[nH]c1-c1cc(Cl)ccc1Cl`: the values for the pIC50 (in the data set with A2780; in data set [3]; in data set [2]) were 5.61, 5.78 and 6.15, respectively.
The compound `Cc1ccc(Cl)cc1-c1[nH]c(-c2ccnc(N)n2)cc1C(=O)Nc1ccccc1` had a pIC50 in [1] of 6.61.
The same measure, in the same setting: the result for `NC(=O)c1cc(-c2ccnc(N)n2)[nH]c1-c1ccccc1` reads 5.49.
Still for that read-out and setting: under `Cc1ccc(Cl)cc1-c1[nH]c(-c2ccnc(N)n2)cc1C(=O)NCCO` stands 7.24; under `Cc1ccc(Cl)cc1-c1[nH]c(-c2ccnc(N)n2)cc1C(=O)NCc1ccccc1`, 6.81; under `NC(=O)c1cc(-c2ccnc(N)n2)[nH]c1-c1cc(Cl)ccc1C(F)(F)F`, 7.28.
Same read-out and setting: under `COc1ccc(Cl)cc1-c1[nH]c(-c2ccnc(N)n2)cc1C(N)=O` stands 6.51.
`COc1ccc(CNc2nccc(-c3cc(C(N)=O)c(-c4cc(Cl)ccc4C)[nH]3)n2)cc1`: the pIC50 in data set [1] was 6.40.
The same measure, in the same setting: the result for `Cc1ccc(Cl)cc1-c1[nH]c(-c2ccnc(N)n2)cc1C(=O)NCCF` reads 6.94.
Take `CCc1ccc(Cl)cc1-c1[nH]c(-c2ccnc(N)n2)cc1C(N)=O`: the Cmax (as a rule, the maximum level reached in the sampled fluid or tissue) in data set [4] is 4.5 µM; in data set [11], 0.6 µM. For the same compound, the half-life – broadly, how long it takes for the measured level to halve – is 48 min in data set [5] and 12 min in [7]. For the same compound, the total exposure AUC(0-inf) (in general, the area under the concentration-time curve extrapolated to infinity) in [6] is 0.7 µM·h. Further, the Vd in data set [8] stood at 1.8 L/kg. For the same compound, the bioavailability (as a rule, the share of a dose that reaches the circulation, judged against a reference dose that is usually intravenous) in data set [9] is 17%. Moreover, the pIC50 with A2780 was 5.70; in [3], 6.06. Moreover, in [10], the concentration in solution (solubility) came to 200 µM (≈ 68.4 µg/mL). Further, the AUC (as a rule, the area under the concentration-time curve, a measure of exposure) in the data set on Mus musculus worked out at 2 µM·h.
Turning to `CC(C)c1ccc(Cl)cc1-c1[nH]c(-c2ccnc(N)n2)cc1C(N)=O`, the pIC50 in data set [1] is 6.82.
The compound `Cc1ccc(Cl)cc1-c1[nH]c(-c2ccnc(Nc3ccc(N4CCN(C)CC4)cc3)n2)cc1C(N)=O` showed a pIC50 in data set [1] of 7.23.
Consider `Cc1ccc(C(F)(F)F)cc1-c1[nH]c(-c2ccnc(N)n2)cc1C(N)=O`, for which the pIC50 is 8.00 in [1], 6.36 in the data set with A2780, 6.19 in data set [3] and 6.12 in [2].
`Cc1ccccc1-c1[nH]c(-c2ccnc(N)n2)cc1C(N)=O` had a pIC50 in data set [1] of 6.16.
As for `CNC(=O)c1cc(-c2ccnc(N)n2)[nH]c1-c1cc(Cl)ccc1C`, the pIC50 in data set [1] was 7.46; with A2780, 6.01; in [3] it was 5.68; in data set [2] it was 6.32.
Turning to `Cc1ccc(Cl)cc1-c1[nH]c(-c2ccnc(N)n2)cc1C(=O)N(C)C`, the pIC50 in [1] was 5.51.
Compound `Cc1ccc(Cl)cc1-c1[nH]c(-c2ccnc(N)n2)cc1C(=O)NCC(C)C` showed a pIC50 in [1] of 6.42.
On the same count and under the same terms, the result for `Cc1ccc(Cl)cc1-c1[nH]c(-c2ccncn2)cc1C(N)=O` reads 5.91.
For the compound `CCc1ccc(C(F)(F)F)cc1-c1[nH]c(-c2ccnc(N)n2)cc1C(N)=O`, the Cmax turned out to be 38.9 µM in data set [4] and 4.4 µM in data set [11]. The clearance (commonly the volume of plasma or blood freed of the substance per unit of time) in data set [12] turned out to be 21.6 mL/min/kg. The half-life in [5] is 108 min; in data set [7] it was 60 min. Also, the AUC(0-inf) in data set [6] was 4.6 µM·h; in [13] it was 20.7 µM·h. Also, the Vd in data set [8] turned out to be 0.6 L/kg. This compound gave a bioavailability in data set [9] of 24%. The pIC50 with A2780 was 5.66; in data set [3] it was 5.83; in [2], 6.49. Further, the solubility (commonly the dissolved amount per volume that the medium holds) in [10] was 182 µM (≈ 68.3 µg/mL).
For `Cc1ccc(Cl)cc1-c1[nH]c(-c2ccnc(N)n2)cc1C(N)=O`, the pIC50 in the data set with A2780 is 6.42; in data set [3] it was 6.13.
Consider `CNCCNC(=O)c1cc(-c2ccnc(N)n2)[nH]c1-c1cc(Cl)ccc1C`, for which the pIC50 in data set [1] is 7.36; in data set [2] it was less than 5.52.
`NC(=O)c1cc(-c2ccnc(N)n2)[nH]c1-c1ccccc1Cl` gave a pIC50 in [1] of 6.21.
On to `NC(=O)c1cc(-c2ccnc(N)n2)[nH]c1-c1cc(OC(F)(F)F)ccc1Cl`, for which the pIC50 in [1] was 7.62; in data set [2], 5.96.
On the same counts, the results for `NC(=O)c1cc(-c2ccnc(N)n2)[nH]c1-c1cc(C(F)(F)F)ccc1C(F)(F)F` are 7.68 and 5.51.
With `Cc1ccc(Cl)cc1-c1[nH]c(-c2ccnc(N)n2)cc1C(=O)NC1CCN(C)CC1`, the pIC50 in data set [1] was 7.34; in [2], less than 5.52.
For `NC(=O)c1cc(-c2ccnc(N)n2)[nH]c1-c1cccc(Cl)c1`, the negative logarithm of the IC50 (pIC50) in [1] was 6.21.
Same read-out and setting: the result for `CCNC(=O)c1cc(-c2ccnc(N)n2)[nH]c1-c1cc(Cl)ccc1C` reads 6.96.
